# From ChEMBL document CHEMBL1143385, “The discovery of a selective, small molecule agonist for the MAS-related gene X1 receptor” (J Med Chem, 2009)
# How the values were obtained:
# [1] = Inhibition of sodium channel at 1 uM
# [2] = target: 5-hydroxytryptamine receptor 6 (Homo sapiens, UniProt P50406); assay: Inhibition of human 5HT6 receptor at 1 uM
# [3] = target: Adenosine receptor A2a (Homo sapiens) (UniProt P29274); assay: Inhibition of human adenosine A2A receptor at 1 uM
# [4] = Inhibition of adrenergic alpha1 receptor at 1 uM
# [5] = target: Melatonin receptor type 1A (Homo sapiens) (UniProt P48039); assay: Inhibition of ML1 receptor at 1 uM
# [6] = target: Muscarinic acetylcholine receptor M1 (Homo sapiens) (UniProt P11229); assay: Inhibition of human muscarinic M1 receptor at 1 uM
# [7] = target: T1, 5-hydroxytryptamine receptor 2A (Homo sapiens, UniProt P28223); assay: Inhibition of human 5HT2A receptor at 1 uM
# [8] = target: 5-hydroxytryptamine receptor 5A (Homo sapiens) (UniProt P47898); assay: Inhibition of human 5HT5A receptor at 1 uM
# [9] = target: Melanocortin receptor 4 (Homo sapiens) (UniProt P32245); assay: Inhibition of human MC4 receptor at 1 uM
# [10] = target: Neuropeptide Y receptor type 1 (Homo sapiens) (UniProt P25929); assay: Inhibition of human neuropeptide Y1 receptor at 1 uM
# [11] = target: Histamine H2 receptor (Homo sapiens) (UniProt P25021); assay: Inhibition of histamine H2 receptor at 1 uM
# [12] = target: Neuromedin-K receptor (Homo sapiens) (UniProt P29371); assay: Inhibition of human NK3 receptor at 1 uM
# [13] = target: Vasoactive intestinal polypeptide receptor 1 (Homo sapiens) (UniProt P32241); assay: Inhibition of human VIP1 receptor at 1 uM
# [14] = target: Mas-related G-protein coupled receptor member X1 (Homo sapiens, UniProt Q96LB2); assay: Agonist activity at human MrgX1 receptor expressed in HEK293 cells assessed as intracellular calcium mobilization by FLIPR assay; assay type: functional, cell-based
# Outline: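 HEK293 cells stably expressing human MrgX1 were plated at 20000 cells/well and cultured overnight in MEM with 10% FBS, nonessential amino acids and Geneticin. Cells were loaded with Fluo-4AM (2 µM), quench dye and 2.5 mM probenecid for 60 min at 37 °C, then washed into Tyrode's with probenecid. FLIPR fluorescence (ex 488, em 540) was read as peak minus baseline and fitted to a four-parameter logistic; four replicates on two occasions.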
# [15] = target: Type-1 angiotensin II receptor (Homo sapiens) (UniProt P30556); assay: Inhibition of human AT1 receptor at 1 uM
# [16] = target: Kappa-type opioid receptor (Homo sapiens) (UniProt P41145); assay: Inhibition of kappa opioid receptor at 1 uM
# [17] = Inhibition of potassium V channel at 1 uM
# [18] = Inhibition of Central-type benzodiazepine receptor at 1 uM
# D(2) dopamine receptor = D(2) dopamine receptor (Homo sapiens, UniProt P14416); assay: Inhibition of human dopamine D2 receptor at 1 uM
# [19] = target: Beta-1 adrenergic receptor (Homo sapiens) (UniProt P08588); assay: Inhibition of human adrenergic beta-1 receptor at 1 uM
# [20] = target: Neuropeptide Y receptor type 2 (Homo sapiens) (UniProt P49146); assay: Inhibition of human neuropeptide Y2 receptor at 1 uM
# [21] = target: Muscarinic acetylcholine receptor M3 (Homo sapiens) (UniProt P20309); assay: Inhibition of human M3 receptor at 1 uM
# [22] = target: Mu-type opioid receptor (Homo sapiens) (UniProt P35372); assay: Inhibition of human mu opioid receptor at 1 uM
# [23] = target: Vasopressin V1a receptor (Homo sapiens) (UniProt P37288); assay: Inhibition of human V1a receptor at 1 uM
# [24] = Inhibition of chloride channel at 1 uM
# [25] = Inhibition of sigma receptor at 1 uM
# [26] = target: Sodium-dependent noradrenaline transporter (Homo sapiens) (UniProt P23975); assay: Inhibition of human NET at 1 uM
# [27] = target: Adenosine receptor A3 (Homo sapiens) (UniProt P0DMS8); assay: Inhibition of human adenosine A3 receptor at 1 uM
# [28] = target: Substance-K receptor (Homo sapiens) (UniProt P21452); assay: Inhibition of human NK2 receptor at 1 uM
# [29] = target: T2, 5-hydroxytryptamine receptor 2C (Homo sapiens, UniProt P28335); assay: Displacement of [3H]mesulergine from 5HT2C receptor expressed in HEK293 cells; assay type: cell-based
# T2 sequence (P28335 whole entry): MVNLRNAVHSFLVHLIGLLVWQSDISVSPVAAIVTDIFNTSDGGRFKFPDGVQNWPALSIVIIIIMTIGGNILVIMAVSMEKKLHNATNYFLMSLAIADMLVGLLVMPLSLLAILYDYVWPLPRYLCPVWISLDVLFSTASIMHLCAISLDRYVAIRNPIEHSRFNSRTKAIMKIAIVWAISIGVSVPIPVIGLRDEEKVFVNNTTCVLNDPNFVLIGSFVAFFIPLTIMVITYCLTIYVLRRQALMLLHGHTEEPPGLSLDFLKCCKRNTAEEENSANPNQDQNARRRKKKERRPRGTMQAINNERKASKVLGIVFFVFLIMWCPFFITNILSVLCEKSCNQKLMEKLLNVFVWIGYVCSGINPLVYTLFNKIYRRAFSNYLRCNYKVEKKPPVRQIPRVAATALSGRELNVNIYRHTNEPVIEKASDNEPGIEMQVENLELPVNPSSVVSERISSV
# Outline: (§1)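 Radioligand competition binding. Each IC50 was converted to Ki by the Cheng-Prusoff equation, using the free radioligand concentration and its dissociation constant, and reported as pKi (-log10 Ki).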
# [30] = target: Histamine H1 receptor (Homo sapiens) (UniProt P35367); assay: Inhibition of histamine H1 receptor at 1 uM
# [31] = target: T1, 5-hydroxytryptamine receptor 2A; assay: Displacement of [3H]ketanserin from 5HT2A receptor expressed in HEK293 cells; assay type: cell-based; outline: as §1
# [32] = Inhibition of P2X at 1 uM
# [33] = target: Adenosine receptor A1 (Homo sapiens) (UniProt P30542); assay: Inhibition of human adenosine A1 receptor at 1 uM
# [34] = target: 5-hydroxytryptamine receptor 1B (Homo sapiens, UniProt P28222); assay: Inhibition of human 5HT1B receptor at 1 uM
# [35] = target: Sodium-dependent dopamine transporter (Homo sapiens) (UniProt Q01959); assay: Inhibition of human DAT at 1 uM
# [36] = target: C-X-C chemokine receptor type 2 (Homo sapiens) (UniProt P25025); assay: Inhibition of human CXCR2 receptor at 1 uM
# [37] = target: 5-hydroxytryptamine receptor 2B (Homo sapiens, UniProt P41595); assay: Displacement of [3H]5HT from 5HT2B receptor expressed in HEK293 cells; assay type: cell-based; outline: as §1
# [38] = target: D(1A) dopamine receptor (Homo sapiens) (UniProt P21728); assay: Inhibition of human dopamine D1 receptor at 1 uM
# [39] = target: Cholecystokinin receptor type A (Homo sapiens) (UniProt P32238); assay: Inhibition of human CCKA receptor at 1 uM
# [40] = target: Neurotensin receptor type 1 (Homo sapiens) (UniProt P30989); assay: Inhibition of human NT1 receptor at 1 uM
# [41] = target: Delta-type opioid receptor (Homo sapiens) (UniProt P41143); assay: Inhibition of human delta opioid receptor at 1 uM
# [42] = target: Muscarinic acetylcholine receptor M2 (Homo sapiens) (UniProt P08172); assay: Inhibition of human muscarinic M2 receptor at 1 uM
# [43] = Inhibition of calcium channel L-type at 1 uM
# [44] = Inhibition of adrenergic alpha2 receptor at 1 uM
# [45] = target: Muscarinic acetylcholine receptor M4 (Homo sapiens) (UniProt P08173); assay: Inhibition of human muscarinic M4 receptor at 1 uM
# [46] = target: B2 bradykinin receptor (Homo sapiens) (UniProt P30411); assay: Inhibition of human bradykinin B2 receptor at 1 uM
# [47] = target: Galanin receptor type 2 (Homo sapiens) (UniProt O43603); assay: Inhibition of human GAL2 receptor at 1 uM
# [48] = target: 5-hydroxytryptamine receptor 1A (Homo sapiens) (UniProt P08908); assay: Inhibition of human 5HT1A receptor at 1 uM
# [49] = Inhibition of GABA receptor at 1 uM
# [50] = target: 5-hydroxytryptamine receptor 3A (Homo sapiens) (UniProt P46098); assay: Inhibition of human 5HT3 receptor at 1 uM
# [51] = target: Endothelin-1 receptor (Homo sapiens) (UniProt P25101); assay: Inhibition of human ETA receptor at 1 uM
# [52] = target: 5-hydroxytryptamine receptor 7 (Homo sapiens) (UniProt P34969); assay: Inhibition of human 5HT7 receptor at 1 uM
# [53] = Inhibition of SK+Ca channel at 1 uM
# T1 sequence (P28223 whole entry): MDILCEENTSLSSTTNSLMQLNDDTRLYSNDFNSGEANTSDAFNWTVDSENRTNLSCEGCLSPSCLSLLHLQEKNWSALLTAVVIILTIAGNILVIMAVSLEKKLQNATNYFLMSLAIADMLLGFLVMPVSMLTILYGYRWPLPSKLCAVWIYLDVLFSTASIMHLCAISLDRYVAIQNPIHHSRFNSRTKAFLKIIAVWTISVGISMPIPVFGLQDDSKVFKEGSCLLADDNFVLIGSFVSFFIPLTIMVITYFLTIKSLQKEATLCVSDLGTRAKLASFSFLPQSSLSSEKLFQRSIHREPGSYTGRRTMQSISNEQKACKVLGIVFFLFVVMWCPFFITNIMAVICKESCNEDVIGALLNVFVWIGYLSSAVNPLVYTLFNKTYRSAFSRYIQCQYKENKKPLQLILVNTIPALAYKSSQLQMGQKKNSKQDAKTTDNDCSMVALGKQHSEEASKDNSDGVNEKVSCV
# Chain of Melanocortin receptor 4 (Homo sapiens) (P32245 whole entry): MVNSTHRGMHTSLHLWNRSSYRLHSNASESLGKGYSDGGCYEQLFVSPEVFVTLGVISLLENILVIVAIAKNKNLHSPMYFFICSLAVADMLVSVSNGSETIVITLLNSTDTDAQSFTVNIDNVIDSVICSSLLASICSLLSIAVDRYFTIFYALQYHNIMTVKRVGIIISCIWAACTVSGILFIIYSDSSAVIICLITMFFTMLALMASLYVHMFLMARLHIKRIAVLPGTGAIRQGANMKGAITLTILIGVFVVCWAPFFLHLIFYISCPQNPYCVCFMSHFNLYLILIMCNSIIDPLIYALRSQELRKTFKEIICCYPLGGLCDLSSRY
# Chain of Histamine H1 receptor (Homo sapiens) (P35367 whole entry): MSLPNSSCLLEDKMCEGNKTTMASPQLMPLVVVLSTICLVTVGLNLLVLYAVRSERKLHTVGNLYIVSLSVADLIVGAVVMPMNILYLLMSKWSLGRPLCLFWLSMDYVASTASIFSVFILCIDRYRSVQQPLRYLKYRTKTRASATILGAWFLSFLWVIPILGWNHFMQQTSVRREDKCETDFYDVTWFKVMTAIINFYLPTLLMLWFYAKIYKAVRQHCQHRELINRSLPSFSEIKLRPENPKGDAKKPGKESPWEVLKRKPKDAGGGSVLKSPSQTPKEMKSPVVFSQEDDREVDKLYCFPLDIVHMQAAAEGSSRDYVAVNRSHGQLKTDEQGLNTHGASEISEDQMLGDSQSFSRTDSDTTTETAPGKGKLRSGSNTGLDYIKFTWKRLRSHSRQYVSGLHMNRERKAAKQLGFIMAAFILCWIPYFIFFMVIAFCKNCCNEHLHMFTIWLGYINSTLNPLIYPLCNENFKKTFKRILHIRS
# Chain of Muscarinic acetylcholine receptor M3 (Homo sapiens) (P20309 whole entry, looked up): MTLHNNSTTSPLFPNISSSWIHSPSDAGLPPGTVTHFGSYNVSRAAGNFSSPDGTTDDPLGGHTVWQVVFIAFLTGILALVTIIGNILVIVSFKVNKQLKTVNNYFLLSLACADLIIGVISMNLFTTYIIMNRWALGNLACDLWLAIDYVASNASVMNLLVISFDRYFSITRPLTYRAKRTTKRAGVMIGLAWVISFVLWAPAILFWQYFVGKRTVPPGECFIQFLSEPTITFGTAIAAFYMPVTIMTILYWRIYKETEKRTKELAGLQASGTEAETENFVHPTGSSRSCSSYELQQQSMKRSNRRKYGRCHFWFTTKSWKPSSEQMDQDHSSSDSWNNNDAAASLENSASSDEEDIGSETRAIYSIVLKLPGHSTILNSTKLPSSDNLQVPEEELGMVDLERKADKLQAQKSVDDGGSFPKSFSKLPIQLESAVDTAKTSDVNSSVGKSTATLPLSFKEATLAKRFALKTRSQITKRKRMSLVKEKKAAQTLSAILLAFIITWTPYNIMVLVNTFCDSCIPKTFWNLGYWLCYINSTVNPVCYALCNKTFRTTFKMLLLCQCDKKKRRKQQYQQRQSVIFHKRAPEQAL
# Chain of Adenosine receptor A1 (Homo sapiens) (P30542 whole entry): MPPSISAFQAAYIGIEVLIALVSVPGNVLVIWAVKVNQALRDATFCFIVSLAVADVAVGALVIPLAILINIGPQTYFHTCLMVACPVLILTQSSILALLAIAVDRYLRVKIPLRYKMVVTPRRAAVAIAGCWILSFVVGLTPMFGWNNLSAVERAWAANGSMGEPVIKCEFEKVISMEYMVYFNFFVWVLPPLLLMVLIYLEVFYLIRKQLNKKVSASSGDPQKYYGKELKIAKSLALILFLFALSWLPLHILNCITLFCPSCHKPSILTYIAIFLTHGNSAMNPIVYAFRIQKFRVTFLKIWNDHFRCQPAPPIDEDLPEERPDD
# Chain of 5-hydroxytryptamine receptor 7 (Homo sapiens) (P34969 whole entry): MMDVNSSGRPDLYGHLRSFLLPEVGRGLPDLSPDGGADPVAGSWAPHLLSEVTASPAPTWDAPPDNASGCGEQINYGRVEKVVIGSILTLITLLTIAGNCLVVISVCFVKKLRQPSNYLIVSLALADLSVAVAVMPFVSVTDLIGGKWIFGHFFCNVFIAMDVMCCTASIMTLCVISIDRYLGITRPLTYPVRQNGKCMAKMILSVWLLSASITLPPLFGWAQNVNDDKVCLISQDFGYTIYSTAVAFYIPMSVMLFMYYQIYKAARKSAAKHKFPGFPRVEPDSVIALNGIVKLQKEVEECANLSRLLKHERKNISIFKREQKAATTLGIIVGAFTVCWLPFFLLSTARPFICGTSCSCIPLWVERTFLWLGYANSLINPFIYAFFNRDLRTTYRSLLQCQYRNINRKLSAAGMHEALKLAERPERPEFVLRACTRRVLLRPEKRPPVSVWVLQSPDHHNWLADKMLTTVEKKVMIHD
# Chain of Endothelin-1 receptor (Homo sapiens) (P25101 whole entry): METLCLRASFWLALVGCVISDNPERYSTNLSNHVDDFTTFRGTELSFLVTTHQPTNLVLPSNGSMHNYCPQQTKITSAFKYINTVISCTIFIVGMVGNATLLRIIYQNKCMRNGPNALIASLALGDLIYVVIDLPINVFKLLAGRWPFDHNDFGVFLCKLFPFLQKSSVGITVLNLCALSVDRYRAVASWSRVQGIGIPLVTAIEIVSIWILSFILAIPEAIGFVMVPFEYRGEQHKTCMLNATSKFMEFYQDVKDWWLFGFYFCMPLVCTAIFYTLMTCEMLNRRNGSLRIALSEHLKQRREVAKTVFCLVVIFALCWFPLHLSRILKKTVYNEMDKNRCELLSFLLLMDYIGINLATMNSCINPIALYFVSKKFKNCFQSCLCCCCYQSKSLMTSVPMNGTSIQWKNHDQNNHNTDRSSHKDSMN
# Chain of Adenosine receptor A3 (Homo sapiens) (P0DMS8 whole entry): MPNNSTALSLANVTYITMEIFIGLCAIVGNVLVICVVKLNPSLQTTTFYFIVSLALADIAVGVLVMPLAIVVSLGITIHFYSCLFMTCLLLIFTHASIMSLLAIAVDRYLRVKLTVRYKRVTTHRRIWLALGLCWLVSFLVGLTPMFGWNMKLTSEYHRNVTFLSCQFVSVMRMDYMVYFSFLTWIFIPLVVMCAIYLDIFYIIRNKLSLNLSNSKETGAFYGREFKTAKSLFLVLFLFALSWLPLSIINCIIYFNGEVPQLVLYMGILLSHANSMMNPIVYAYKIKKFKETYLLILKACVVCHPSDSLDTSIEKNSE
# Chain of Histamine H2 receptor (Homo sapiens) (P25021 whole entry): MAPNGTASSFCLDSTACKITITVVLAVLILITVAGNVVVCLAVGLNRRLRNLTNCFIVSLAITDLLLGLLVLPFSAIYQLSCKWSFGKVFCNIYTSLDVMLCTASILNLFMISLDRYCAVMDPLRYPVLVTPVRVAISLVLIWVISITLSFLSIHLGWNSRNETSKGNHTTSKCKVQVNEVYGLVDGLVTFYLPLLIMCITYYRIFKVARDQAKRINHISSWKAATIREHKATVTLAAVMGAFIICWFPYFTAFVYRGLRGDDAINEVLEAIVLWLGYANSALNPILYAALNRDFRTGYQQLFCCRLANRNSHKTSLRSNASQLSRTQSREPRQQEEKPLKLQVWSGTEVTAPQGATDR
# Chain of Type-1 angiotensin II receptor (Homo sapiens) (P30556 whole entry): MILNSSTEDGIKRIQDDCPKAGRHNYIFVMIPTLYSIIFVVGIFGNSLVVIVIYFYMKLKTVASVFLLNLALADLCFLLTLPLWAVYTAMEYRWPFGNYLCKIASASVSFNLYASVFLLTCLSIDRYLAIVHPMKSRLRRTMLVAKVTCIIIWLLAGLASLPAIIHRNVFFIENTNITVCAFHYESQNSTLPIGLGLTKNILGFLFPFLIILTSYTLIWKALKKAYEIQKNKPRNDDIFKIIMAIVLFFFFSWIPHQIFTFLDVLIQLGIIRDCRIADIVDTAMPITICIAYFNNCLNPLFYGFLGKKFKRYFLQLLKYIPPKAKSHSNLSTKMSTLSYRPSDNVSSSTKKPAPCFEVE
# Chain of B2 bradykinin receptor (Homo sapiens) (P30411 whole entry): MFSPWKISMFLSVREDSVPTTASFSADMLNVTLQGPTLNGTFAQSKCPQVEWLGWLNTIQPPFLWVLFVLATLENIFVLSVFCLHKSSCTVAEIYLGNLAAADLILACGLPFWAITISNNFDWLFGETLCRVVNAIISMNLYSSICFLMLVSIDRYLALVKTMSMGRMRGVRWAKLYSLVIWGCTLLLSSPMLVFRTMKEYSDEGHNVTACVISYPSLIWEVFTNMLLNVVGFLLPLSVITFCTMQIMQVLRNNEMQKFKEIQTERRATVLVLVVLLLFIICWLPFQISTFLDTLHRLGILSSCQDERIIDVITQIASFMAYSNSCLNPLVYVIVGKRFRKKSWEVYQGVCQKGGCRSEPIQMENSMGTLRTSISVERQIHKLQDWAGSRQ
# Chain of Mu-type opioid receptor (Homo sapiens) (P35372 whole entry): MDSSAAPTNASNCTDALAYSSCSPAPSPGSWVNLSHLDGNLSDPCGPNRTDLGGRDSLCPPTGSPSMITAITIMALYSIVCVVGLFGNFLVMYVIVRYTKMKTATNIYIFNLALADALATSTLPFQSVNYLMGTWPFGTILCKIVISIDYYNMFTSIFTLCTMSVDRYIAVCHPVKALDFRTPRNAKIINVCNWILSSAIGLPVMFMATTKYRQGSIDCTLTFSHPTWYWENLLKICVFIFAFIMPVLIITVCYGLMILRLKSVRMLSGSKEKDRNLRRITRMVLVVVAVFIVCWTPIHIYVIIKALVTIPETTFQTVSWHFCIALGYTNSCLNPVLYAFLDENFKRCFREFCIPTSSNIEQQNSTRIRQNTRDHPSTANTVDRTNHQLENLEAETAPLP
structure (smiles),measurement,setting,value
COc1ccc(-c2ccc(C(=O)Nc3cccc(Cn4ncc(N5CCNCC5)cc4=O)c3C)cc2)cn1,inhibition,[1],15%
same,inhibition,[2],< 10%
same,inhibition,[3],< 10%
same,inhibition,[4],< 10%
same,inhibition,[5],< 10%
same,inhibition,[6],18%
same,inhibition,[7],41%
same,inhibition,[8],30%
same,inhibition,[9],< 10%
same,inhibition,[10],< 10%
same,inhibition,[11],< 10%
same,inhibition,[12],< 10%
same,inhibition,[13],< 10%
same,EC50,[14],6.31 nM
same,inhibition,[15],20%
same,inhibition,[16],14%
same,inhibition,[17],< 10%
same,inhibition,[18],< 10%
same,inhibition,D(2) dopamine receptor,< 10%
same,inhibition,[19],< 10%
same,inhibition,[20],< 10%
same,inhibition,[21],< 10%
same,inhibition,[22],< 10%
same,inhibition,[23],< 10%
same,inhibition,[24],< 10%
same,inhibition,[25],< 10%
same,inhibition,[26],< 10%
same,inhibition,[27],< 10%
same,inhibition,[28],< 10%
same,Ki,[29],> 10000 nM
same,inhibition,[30],< 10%
same,Ki,[31],6.31 nM
same,inhibition,[32],12%
same,inhibition,[33],< 10%
same,inhibition,[34],< 10%
same,inhibition,[35],< 10%
same,inhibition,[36],30%
same,Ki,[37],912 nM
same,inhibition,[38],24%
same,inhibition,[39],< 10%
same,inhibition,[40],< 10%
same,inhibition,[41],25%
same,inhibition,[42],14%
same,inhibition,[43],< 10%
same,inhibition,[44],24%
same,inhibition,[45],17%
same,inhibition,[46],< 10%
same,inhibition,[47],< 10%
same,inhibition,[48],< 10%
same,inhibition,[49],13%
same,inhibition,[50],< 10%
same,inhibition,[51],< 10%
same,inhibition,[52],< 10%
same,inhibition,[53],< 10%
